# Measurements from different studies.
# Each line is one published result; the experiments were not run side by side.
# Target: Serine/threonine-protein kinase 36 (STK36, Homo sapiens, UniProt Q9NRP7)
# Sequence (Q9NRP7 1-1315, as in one of the studies): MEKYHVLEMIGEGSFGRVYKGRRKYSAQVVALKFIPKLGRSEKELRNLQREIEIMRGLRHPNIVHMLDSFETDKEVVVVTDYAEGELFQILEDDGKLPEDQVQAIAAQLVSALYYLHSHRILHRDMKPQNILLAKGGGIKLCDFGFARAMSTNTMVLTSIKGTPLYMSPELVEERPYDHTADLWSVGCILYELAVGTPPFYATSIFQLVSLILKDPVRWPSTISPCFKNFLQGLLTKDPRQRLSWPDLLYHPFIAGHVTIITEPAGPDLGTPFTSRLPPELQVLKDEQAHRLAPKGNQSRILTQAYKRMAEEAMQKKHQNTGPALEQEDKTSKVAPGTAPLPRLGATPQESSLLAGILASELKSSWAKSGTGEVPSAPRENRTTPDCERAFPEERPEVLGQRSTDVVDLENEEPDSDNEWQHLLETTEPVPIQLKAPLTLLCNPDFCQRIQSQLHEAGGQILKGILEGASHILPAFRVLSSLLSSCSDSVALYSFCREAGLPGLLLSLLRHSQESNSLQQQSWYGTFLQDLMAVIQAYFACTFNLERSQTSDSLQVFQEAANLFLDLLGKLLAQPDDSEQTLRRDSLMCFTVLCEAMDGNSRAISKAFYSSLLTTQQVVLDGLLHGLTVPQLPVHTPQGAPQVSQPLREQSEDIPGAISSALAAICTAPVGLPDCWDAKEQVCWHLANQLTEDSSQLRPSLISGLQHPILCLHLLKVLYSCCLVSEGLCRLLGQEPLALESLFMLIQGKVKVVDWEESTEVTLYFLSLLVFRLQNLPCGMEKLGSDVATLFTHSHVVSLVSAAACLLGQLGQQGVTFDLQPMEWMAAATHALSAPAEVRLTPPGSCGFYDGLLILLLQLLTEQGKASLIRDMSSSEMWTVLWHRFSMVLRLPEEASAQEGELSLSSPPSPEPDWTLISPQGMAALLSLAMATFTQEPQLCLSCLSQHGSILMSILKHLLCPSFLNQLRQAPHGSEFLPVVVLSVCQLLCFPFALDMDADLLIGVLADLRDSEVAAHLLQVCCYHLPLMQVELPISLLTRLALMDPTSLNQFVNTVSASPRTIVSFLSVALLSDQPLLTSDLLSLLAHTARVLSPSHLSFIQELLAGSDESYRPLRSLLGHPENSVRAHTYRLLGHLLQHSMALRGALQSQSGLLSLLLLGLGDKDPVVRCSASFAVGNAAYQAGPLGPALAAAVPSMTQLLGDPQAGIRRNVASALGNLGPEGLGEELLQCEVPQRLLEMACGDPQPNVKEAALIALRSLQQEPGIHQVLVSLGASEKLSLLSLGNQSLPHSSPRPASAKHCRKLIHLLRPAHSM
Compound,test,conditions,remaining binding [%]
COc1ncc2cc3ccccc3nc2c1C#N,"cell-free assay, competition with immobilised ligand",5 µM,88
CN(c1ccnc(CNc2nc(Nc3ccc4c(c3)CC(=O)N4)ncc2C(F)(F)F)n1)S(C)(=O)=O,"cell-free assay, competition with immobilised ligand",1 µM,87
CC1CCCN1c1nccc(-c2cnn3ncccc23)n1 (stereo not shown),binding,1 µM,100
Cc1cnc(Nc2ccc(C(=O)N3CCC(N4CCCC4)CC3)cc2)nc1-c1cc2ccccc2s1,"binding, competition with immobilised ligand",1 µM,3.6
CS(=O)(=O)N1CCCC(NC(=O)[C@H](CCC2CCCCC2)NC(=O)c2ccc(CNc3ncnc4c3nnn4-c3ccccc3)cc2)C1 (stereo partly shown),"cell-free assay, competition with immobilised ligand",0.1 µM,97
CN(C)c1ncc(F)c(-c2cnn3ncccc23)n1,binding,1 µM,100
COc1cccc(CNC(=O)c2nc3scc(COCc4ccc(C(=O)O)cc4)c3c(=O)[nH]2)c1,"cell-free assay, competition with immobilised ligand",1 µM,100
CNC(=O)[C@@H]1CC[C@@H](n2c(-c3ccc4cnccc4c3)nc3ccc(C(=O)NCc4cccc(C(N)=O)c4)cc32)C1,"binding, competition with immobilised ligand",1 µM,93
O=C(c1ccc(Nc2ncc(Cl)c(-c3cc4ccccc4s3)n2)cc1)N1CCC(N2CCCC2)CC1,"binding, competition with immobilised ligand",1 µM,3.4
C[C@H]1CCN(c2nccc(-c3cnn4ncccc34)n2)C1,binding,1 µM,100
COc1cnc(Nc2cccc(S(N)(=O)=O)c2)nc1N1CCN(c2ccccc2)C(=O)C1,"binding, competition with immobilised ligand",1 µM,100
O=C(NCC1CCOCC1)c1n[nH]cc1NC(=O)c1c(F)cccc1F,"binding, competition with immobilised ligand",1 µM,98
Nc1ncc2c(n1)-c1c([nH]c3ccc(C#CC4CC4)cc13)CCCC2,"binding, competition with immobilised ligand",1 µM,100
O=C(NCCCN1CCOCC1)c1ccc(Nc2nccc(-c3cc4ccccc4s3)n2)cc1,"binding, competition with immobilised ligand",1 µM,27
Cc1cc(-n2nc(Cc3cc(F)cc(C(F)(F)F)c3)nc2C)ccc1C(N)=O,"cell-free assay, competition with immobilised ligand",1 µM,100
C[C@@H](c1ccc(-n2cnc3c(N)ncnc32)cc1)N1CCc2nn(C)c(Cc3ccccc3)c2C1=O,"binding, competition with immobilised ligand",0.1 µM,67
c1ccc(N2CCN(Cc3nc4ccccc4[nH]3)CC2)nc1,"binding, competition with immobilised ligand",1 µM,84
CN(c1nccc(-c2cnn3ncccc23)n1)C1CC1,binding,1 µM,100
COc1ccc2c(c1)O[C@H](c1ccc(OC)c(OC)c1)C[C@@H]2NC(=O)C1(c2ccc3c(c2)OC(F)(F)O3)CC1,"cell-free assay, competition with immobilised ligand",1 µM,94
N[C@H]1CCN(c2nccc(-c3cnn4ncccc34)n2)C1,binding,1 µM,62
CO[C@H]1CC[C@H](CNc2ccc(S(=O)(=O)NC(=O)c3ccc(N4CCN(CC5=C(c6ccc(Cl)cc6)CC(C)(C)CC5)CC4)cc3Oc3cnc4[nH]ccc4c3)cc2[N+](=O)[O-])CC1,"cell-free assay, competition with immobilised ligand",1 µM,71
CN(C)c1nccc(-c2cnc3ncccn23)n1,binding,1 µM,99
